# pKd: −log10 of the molar value. The source made the active and inactive calls. The rule behind the calls is not given here.
# How the values were obtained:
# [1] = Binding affinity to Triton-X 100 assessed as line broadening at 100 to 300 uM by 1H-NMR analysis
# [2] = biological target: T1, Rap guanine nucleotide exchange factor 3 (Homo sapiens) (UniProt O95398); assay: Binding affinity to human EPAC1 cAMP binding domain (149 to 318 residues) assessed as residue-dependent change in chemical shift at 100 uM using aggregate form of compound by [15N-1H]HSQC spectroscopic analysis
# T1 sequence (whole entry): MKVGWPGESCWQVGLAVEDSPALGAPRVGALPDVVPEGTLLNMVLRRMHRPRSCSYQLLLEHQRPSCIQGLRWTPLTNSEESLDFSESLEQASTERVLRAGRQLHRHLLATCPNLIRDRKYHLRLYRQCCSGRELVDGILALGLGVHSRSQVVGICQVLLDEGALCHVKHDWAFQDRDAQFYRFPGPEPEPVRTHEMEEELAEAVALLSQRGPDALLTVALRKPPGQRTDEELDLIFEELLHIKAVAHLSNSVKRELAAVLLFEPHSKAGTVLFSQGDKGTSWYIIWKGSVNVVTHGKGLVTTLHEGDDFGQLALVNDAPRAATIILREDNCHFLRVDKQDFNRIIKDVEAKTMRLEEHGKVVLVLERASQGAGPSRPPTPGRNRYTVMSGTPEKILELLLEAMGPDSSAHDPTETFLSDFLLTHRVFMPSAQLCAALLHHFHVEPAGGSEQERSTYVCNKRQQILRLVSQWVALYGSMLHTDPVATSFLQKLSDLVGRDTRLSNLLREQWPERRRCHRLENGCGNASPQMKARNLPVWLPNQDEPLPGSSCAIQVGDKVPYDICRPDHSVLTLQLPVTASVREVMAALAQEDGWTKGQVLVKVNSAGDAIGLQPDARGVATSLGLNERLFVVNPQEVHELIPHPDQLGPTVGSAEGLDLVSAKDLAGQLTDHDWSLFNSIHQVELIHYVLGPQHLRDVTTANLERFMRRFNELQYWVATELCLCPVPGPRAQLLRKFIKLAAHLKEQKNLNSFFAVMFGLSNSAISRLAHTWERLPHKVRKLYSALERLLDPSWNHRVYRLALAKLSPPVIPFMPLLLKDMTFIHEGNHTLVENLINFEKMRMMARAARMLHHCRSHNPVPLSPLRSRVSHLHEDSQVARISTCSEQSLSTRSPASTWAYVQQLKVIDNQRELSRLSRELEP
# [3] = Binding affinity to Triton-X 100 assessed as line broadening at 100 uM by 1H-NMR spectra analysis
# [4] = biological target: T1, Rap guanine nucleotide exchange factor 3 (Homo sapiens); assay: Binding affinity to human EPAC1 cAMP binding domain (149 to 318 residues) at 400 uM in presence of 0.1% triton X-100 by [15N-1H]HSQC spectroscopic analysis
# [5] = biological target: T2, Albumin (Homo sapiens, UniProt P02768); assay: Binding affinity to human serum albumin assessed as inhibition of compound aggregation at 200 to 500 uM by dynamic light scattering analysis
# T2 sequence (P02768 whole entry): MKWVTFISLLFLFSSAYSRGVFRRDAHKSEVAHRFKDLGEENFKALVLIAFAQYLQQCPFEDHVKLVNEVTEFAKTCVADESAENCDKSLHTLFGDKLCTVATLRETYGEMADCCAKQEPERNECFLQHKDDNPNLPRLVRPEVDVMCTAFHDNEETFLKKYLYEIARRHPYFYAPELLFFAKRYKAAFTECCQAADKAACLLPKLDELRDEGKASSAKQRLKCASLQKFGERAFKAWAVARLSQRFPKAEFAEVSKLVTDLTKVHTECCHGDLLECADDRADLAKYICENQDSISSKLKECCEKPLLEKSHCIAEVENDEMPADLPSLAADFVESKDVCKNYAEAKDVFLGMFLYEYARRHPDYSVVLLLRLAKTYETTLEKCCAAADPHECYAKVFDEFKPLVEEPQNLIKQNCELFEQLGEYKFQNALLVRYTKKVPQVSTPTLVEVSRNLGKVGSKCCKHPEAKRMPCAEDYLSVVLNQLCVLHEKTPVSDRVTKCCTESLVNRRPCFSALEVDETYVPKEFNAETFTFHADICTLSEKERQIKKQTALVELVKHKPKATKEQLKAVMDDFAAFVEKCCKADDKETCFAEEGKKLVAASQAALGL
# In short: (§1)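 Dynamic light scattering in NMR buffer, samples filtered through 0.22 μm and centrifuged 5 min at 13 500 rpm before measurement. Autocorrelation accumulated 150 s at a 173° scattering angle, in replicates of 3–5, with water viscosity used in analysis; intensity or volume size distributions reported.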
# [6] = biological target: T2, Albumin; assay: Binding affinity to human serum albumin assessed as inhibition of compound aggregation at 250 uM by surface plasmon resonance analysis
# In short: (§2)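 SPR on a nonfunctionalized gold nanoparticle sensor; samples in NMR buffer with DMSO at 1.25%, injected at 33 μL/min alongside matched DMSO controls (with HSA where present, 25 μM), in duplicate. Surface regenerated only after HSA-containing injections.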
# [7] = Binding affinity to Triton-X 100 assessed as intra-molecular saturation transfer at 100 uM at 6.61 ppm by STD spectra analysis
# In short: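 STD NMR, saturation by a train of 40 Gaussian pulses of 50 ms each; selective on-resonance irradiation at the stated ppm (TX at 7.48 ppm), off-resonance at 30 ppm, interleaved and subtracted by phase cycling. 32K points, 16 ppm width centred at 4.7 ppm, 256 scans, 16 dummy scans, 0.1 s recycle delay (~15 min); 3 Hz exponential line broadening.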
# [8] = biological target: T2, Albumin; assay: Displacement of dansylated arginine from human serum albumin by fluorescence assay; settings: read-out: Kd(app)
# In short: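 Competition of ligand against 100 μM dansyl-arginine (Sudlow site 1, 1:1 stoichiometry) bound to 2.5 μM HSA. Excitation 370 nm, emission 460 nm. Apparent Kd fitted by Wang's method using least squares, assuming no other ligand sites on HSA, so treated as a maximum apparent value.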
# [9] = Aggregation property of the compound assessed as shift in peak width by 1H-NMR analysis; type: physicochemical
# In short: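 Line widths, chemical shifts and peak intensities tracked; CAC taken as the concentration where intensities deviate from linear dependence, or, for line width, the minimal concentration that increases peak width.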
# [10] = biological target: T1, Rap guanine nucleotide exchange factor 3 (Homo sapiens); assay: Binding affinity to human EPAC1 cAMP binding domain (149 to 318 residues) assessed as peak size at 50 to 200 uM using aggregate form of compound by dynamic light scattering analysis; in short: as §1
# [11] = Binding affinity to Triton-X 100 assessed as inter-molecular cross relaxation at 100 uM by NOESY spectra analysis
# In short: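 2D NOESY and ROESY of 100 μM ESI with 0.025% Triton X-100 or 500 μM ESI with 0.05% Triton X-100; 2K × 512 complex points, 12 ppm spectral width centred at 4.7 ppm, intra- and intermolecular cross-peaks mapped.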
# [12] = biological target: T2, Albumin; assay: Displacement of ANS from human serum albumin up to 50 uM by fluorescence assay
# In short: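 Fluorescence competition: 2.5 μM HSA with 5 or 100 μM ANS, ligand added over a concentration range. Excitation 360 nm; emission read at 460 and 480 nm to check for blue shift. Signal normalized between ANS alone (minimum) and HSA:ANS (maximum).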
# [13] = biological target: T1, Rap guanine nucleotide exchange factor 3 (Homo sapiens); assay: Binding affinity to human EPAC1 cAMP binding domain (149 to 318 residues) assessed as increase in peak intensity in presence of human serum albumin by [15N-1H]HSQC spectroscopic analysis relative to control
# [14] = biological target: T1, Rap guanine nucleotide exchange factor 3 (Homo sapiens); assay: Binding affinity to human EPAC1 cAMP binding domain (149 to 318 residues) assessed as change in chemical shift at 100 uM in presence of human serum albumin by [15N-1H]HSQC spectroscopic analysis relative to compound alone
# [15] = Aggregation property of the compound in NMR buffer assessed as micellar morphology at 200 uM by uranyl acetate staining-based transmission electron microscopic analysis; type: physicochemical
# [16] = Aggregation property of the compound in NMR buffer at 250 uM by surface plasmon resonance analysis; type: physicochemical; in short: as §2
# [17] = Binding affinity to Triton-X 100 assessed as change in chemical shift at 100 uM by 1H-NMR spectra analysis
# [18] = Aggregation property of the compound in NMR buffer assessed as diameter of aggregate at 500 uM by dynamic light scattering analysis; type: physicochemical; in short: as §1
structure (smiles),measurement,setting,value
CC(C)(C)c1cc(C(=O)/C(C#N)=N/Nc2cccc(Cl)c2)no1,Activity,[1],Active
same,Activity,[2],Active
same,Activity,[3],Active
same,Activity,[4],Active
same,inhibition (INH),[5],Active
same,inhibition (INH),[6],Active
same,Activity,[7],Active
same,pKd,[8],6.64
same,Activity,[9],Not Active
same,Activity,[10],250 nm
same,Activity,[11],Active
same,Activity,[12],Active
same,Activity,[13],30 to 40%
same,Activity,[14],< 30%
same,Activity,[15],Active
same,Activity,[16],Active
same,Activity,[17],Active
same,Activity,[18],250 nm

# — ChEMBL document CHEMBL4396878, “Mechanisms of Specific versus Nonspecific Interactions of Aggregation-Prone Inhibitors and Attenuators” (J Med Chem, 2019)
